According to ChEMBL document CHEMBL5724801, “EUbOPEN Chemogenomics Library - Multiplex” (2024):
Where “and” joins values, the source holds several entries; their conditions need not be identical. Equal entries are not always repeated.

tested on: HEK-293T; assay: Multiplex assay against HEK293T; assay type: toxicity, cell-based; conditions: human, 12 h, 1 µM, compound concentration 1 uM
Procedure, shortened: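 Hoechst33342, BioTracker Green Microtubule Cytoskeleton Dye, MitoTracker Red and Annexin V Alexa Fluor 680 were added to live cells at seeding, and imaging on a CQ1 microscope at 37°C and 5% CO2 followed compound addition. Gating by CellPathfinder machine learning separated cells into Hoechst high-intensity objects or normal cells, then normal cells into healthy, pyknosed or fragmented nuclei, then pyknosed cells into mitotic or apoptotic. Per cents of healthy-nucleus cells are reported for the tubulin, mitochondrial-mass and membrane-permeability phenotypes.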

SMILES	Population Apoptotic (%)	Population Fragmented Nuclei (%)	Population Hoechst High Intensity Objects (%)	Population Membrane Permeable-Phenotype (%)	Population Mitochondria Different-Phenotype (%)	Population Mitotic Cells (%)	Population Normal (%)	Population Pyknosed Nuclei (%)	Population Tubulin-Different-Phenotype (%)	Total Cell Count
O=C1NC(NC23CC4CC(CC(C4)C2)C3)=N/C1=C\c1ccc2ncsc2c1	29.13% and 49.03%	8.91% and 6.01%	6.05% and 0.54%	1.75% and 0%	15.79% and 5.88%	70.87% and 50.97%	93.95% and 99.46%	62.87% and 84.7%	17.54% and 23.53%	215 and 184
CCOC(=O)c1c(/C(C#N)=C\N)c2ccc(Cl)c(Cl)c2n1C	10.92% and 11.11%	1.47% and 6.57%	0.59% and 0%	0.47% and 0%	35.81% and 27.59%	89.08% and 88.89%	99.41% and 100%	35.1% and 72.26%		341 and 137
CCn1c(-c2nonc2N)nc2c(C#CC(C)(C)O)ncc(OCC3CCCNC3)c21 (stereo not drawn)	10.29% and 11.11%	2.35% and 5.52%	0.29% and 0%	0%	31.65% and 45.45%	89.71% and 88.89%	99.71% and 100%	51.32% and 86.9%		342 and 145
COc1cc(NC(=O)CCN2CCC(OC(=O)Nc3ccccc3-c3ccccc3)CC2)c(Cl)cc1CNC[C@H](O)c1ccc(O)c2[nH]c(=O)ccc12 [BATEFENTEROL]	42% and 47%	4% and 3%	7% and 8%	0%	65% and 84%	57% and 52%	92% and 91%	14% and 17%	44% and 41%	420 and 285

same assay, conditions: human, 12 h, 1 µM, compound concentration 1 uM

SMILES	Population Healthy Nuclei (%)
CCOC(=O)c1c(/C(C#N)=C\N)c2ccc(Cl)c(Cl)c2n1C	63.42% and 21.17%
COc1cc(NC(=O)CCN2CCC(OC(=O)Nc3ccccc3-c3ccccc3)CC2)c(Cl)cc1CNC[C@H](O)c1ccc(O)c2[nH]c(=O)ccc12 [BATEFENTEROL]	81% and 78%

same assay, conditions: human, 12 h, 10 µM, compound concentration 10 uM

SMILES	Population Apoptotic (%)	Population Fragmented Nuclei (%)	Population Healthy Nuclei (%)	Population Hoechst High Intensity Objects (%)	Population Membrane Permeable-Phenotype (%)	Population Mitochondria Different-Phenotype (%)	Population Mitotic Cells (%)	Population Normal (%)	Population Pyknosed Nuclei (%)	Population Tubulin-Different-Phenotype (%)
O=C1NC(NC23CC4CC(CC(C4)C2)C3)=N/C1=C\c1ccc2ncsc2c1	29.21% and 56.72%	84.08% and 93.38%	3.91% and 2.86%	21.42% and 7.86%	0%	0%	70.79% and 43.28%	78.58% and 92.14%	12.01% and 3.76%	0%
CCOC(=O)c1c(/C(C#N)=C\N)c2ccc(Cl)c(Cl)c2n1C	10.34% and 8.77%	2.88% and 1.83%	59.94% and 28.66%	0.64% and 0%	0.53% and 0%	26.74% and 19.15%	89.66% and 91.23%	99.36% and 100%	37.18% and 69.51%	
CCn1c(-c2nonc2N)nc2c(C#CC(C)(C)O)ncc(OCC3CCCNC3)c21 (stereo not drawn)	15.66% and 20.38%	0.98% and 2.91%		1.92% and 0%	0%	33.96% and 20%	84.34% and 79.62%	98.08% and 100%	64.5% and 91.28%	48.11% and 40%
COc1cc(NC(=O)CCN2CCC(OC(=O)Nc3ccccc3-c3ccccc3)CC2)c(Cl)cc1CNC[C@H](O)c1ccc(O)c2[nH]c(=O)ccc12 [BATEFENTEROL]	100% and 52%			31% and 11%	0% and 1%			68% and 88%	9% and 22%	

same assay, conditions: human, 12 h, 10 µM, compound concentration 10 uM

SMILES	Total Cell Count
O=C1NC(NC23CC4CC(CC(C4)C2)C3)=N/C1=C\c1ccc2ncsc2c1	943 and 1934
CCOC(=O)c1c(/C(C#N)=C\N)c2ccc(Cl)c(Cl)c2n1C	314 and 164
CCn1c(-c2nonc2N)nc2c(C#CC(C)(C)O)ncc(OCC3CCCNC3)c21 (stereo not drawn)	313 and 172

same assay, conditions: human, 24 h, 1 µM, compound concentration 1 uM

SMILES	Population Apoptotic (%)	Population Fragmented Nuclei (%)	Population Healthy Nuclei (%)	Population Hoechst High Intensity Objects (%)	Population Membrane Permeable-Phenotype (%)	Population Mitochondria Different-Phenotype (%)	Population Mitotic Cells (%)	Population Normal (%)	Population Pyknosed Nuclei (%)	Population Tubulin-Different-Phenotype (%)
O=C1NC(NC23CC4CC(CC(C4)C2)C3)=N/C1=C\c1ccc2ncsc2c1	59.35% and 52.46%	10.75% and 5.21%	23.12% and 8.06%	4.62% and 0%	6.98% and 5.88%	4.65% and 0%	40.65% and 47.54%	95.38% and 100%	66.13% and 86.73%	16.28% and 11.76%
CCOC(=O)c1c(/C(C#N)=C\N)c2ccc(Cl)c(Cl)c2n1C	15.32% and 13.98%	1.11% and 3.87%	78.41% and 36.13%	0.18% and 0%	1.18% and 0%	15.29% and 16.07%	84.68% and 86.02%	99.82% and 100%	20.48% and 60%	5.88% and 5.36%
CCn1c(-c2nonc2N)nc2c(C#CC(C)(C)O)ncc(OCC3CCCNC3)c21 (stereo not drawn)	27.07% and 20.59%	1.2% and 4.2%	58.73% and 24.48%	0.3% and 0%	1.54% and 0%	34.87% and 20%	72.93% and 79.41%	99.7% and 100%	40.06% and 71.33%	
COc1cc(NC(=O)CCN2CCC(OC(=O)Nc3ccccc3-c3ccccc3)CC2)c(Cl)cc1CNC[C@H](O)c1ccc(O)c2[nH]c(=O)ccc12 [BATEFENTEROL]	44% and 41%	9% and 7%	77% and 82%	5% and 8%	0%	59% and 65%	55% and 58%	94% and 91%	12% and 9%	35% and 27%

same assay, conditions: human, 24 h, 1 µM, compound concentration 1 uM

SMILES	Total Cell Count
O=C1NC(NC23CC4CC(CC(C4)C2)C3)=N/C1=C\c1ccc2ncsc2c1	195 and 211
CCn1c(-c2nonc2N)nc2c(C#CC(C)(C)O)ncc(OCC3CCCNC3)c21 (stereo not drawn)	333 and 143
COc1cc(NC(=O)CCN2CCC(OC(=O)Nc3ccccc3-c3ccccc3)CC2)c(Cl)cc1CNC[C@H](O)c1ccc(O)c2[nH]c(=O)ccc12 [BATEFENTEROL]	527 and 403

same assay, conditions: human, 24 h, 10 µM, compound concentration 10 uM

SMILES	Population Apoptotic (%)	Population Fragmented Nuclei (%)	Population Healthy Nuclei (%)	Population Hoechst High Intensity Objects (%)	Population Membrane Permeable-Phenotype (%)	Population Mitochondria Different-Phenotype (%)	Population Mitotic Cells (%)	Population Normal (%)	Population Pyknosed Nuclei (%)	Population Tubulin-Different-Phenotype (%)
O=C1NC(NC23CC4CC(CC(C4)C2)C3)=N/C1=C\c1ccc2ncsc2c1	30% and 40.21%	85.18% and 91.28%	4.04% and 1.95%	21.4% and 9.41%	3.33% and 0%	0%	70% and 59.79%	78.6% and 90.59%	10.78% and 6.76%	0% and 3.57%
CCOC(=O)c1c(/C(C#N)=C\N)c2ccc(Cl)c(Cl)c2n1C	10.47% and 16.46%	1.69% and 1.2%	80.17% and 51.2%	0%	1.05% and 1.18%	14.21% and 7.06%	89.53% and 83.54%	100%	18.14% and 47.59%	7.11% and 4.71%
CCn1c(-c2nonc2N)nc2c(C#CC(C)(C)O)ncc(OCC3CCCNC3)c21 (stereo not drawn)	43.87% and 34.93%	1.02% and 3.07%		1.01% and 0%	0%	55.56% and 50%	56.13% and 65.07%	98.99% and 100%	52.9% and 89.57%	82.22% and 41.67%
COc1cc(NC(=O)CCN2CCC(OC(=O)Nc3ccccc3-c3ccccc3)CC2)c(Cl)cc1CNC[C@H](O)c1ccc(O)c2[nH]c(=O)ccc12 [BATEFENTEROL]					0%	100% and 89%		66% and 93%	0% and 19%	100% and 78%

same assay, conditions: human, 24 h, 10 µM, compound concentration 10 uM

SMILES	Total Cell Count
O=C1NC(NC23CC4CC(CC(C4)C2)C3)=N/C1=C\c1ccc2ncsc2c1	944 and 1583
CCOC(=O)c1c(/C(C#N)=C\N)c2ccc(Cl)c(Cl)c2n1C	474 and 166
CCn1c(-c2nonc2N)nc2c(C#CC(C)(C)O)ncc(OCC3CCCNC3)c21 (stereo not drawn)	296 and 163

same assay, conditions: human, 48 h, 1 µM, compound concentration 1 uM

SMILES	Population Apoptotic (%)	Population Fragmented Nuclei (%)	Population Healthy Nuclei (%)	Population Hoechst High Intensity Objects (%)	Population Membrane Permeable-Phenotype (%)	Population Mitochondria Different-Phenotype (%)	Population Mitotic Cells (%)	Population Normal (%)	Population Pyknosed Nuclei (%)	Population Tubulin-Different-Phenotype (%)
O=C1NC(NC23CC4CC(CC(C4)C2)C3)=N/C1=C\c1ccc2ncsc2c1	47.65% and 48.67%	14.23% and 10.83%	14.64% and 17.2%	2.85% and 0.63%	0% and 3.7%	40% and 33.33%	52.35% and 51.33%	97.15% and 99.37%	71.13% and 71.97%	25.71% and 48.15%
CCOC(=O)c1c(/C(C#N)=C\N)c2ccc(Cl)c(Cl)c2n1C	7.43% and 15.94%	4.65% and 2.55%	86.28% and 72.26%	0%	4.76% and 3.03%	8.8% and 13.13%	92.57% and 84.06%	100%	9.06% and 25.18%	
CCn1c(-c2nonc2N)nc2c(C#CC(C)(C)O)ncc(OCC3CCCNC3)c21 (stereo not drawn)	16.67% and 24.05%	1.43% and 3.95%	81.46% and 51.41%	0.32% and 0.56%	3.89% and 2.2%	59.34% and 63.74%	83.33% and 75.95%	99.68% and 99.44%	17.12% and 44.63%	
COc1cc(NC(=O)CCN2CCC(OC(=O)Nc3ccccc3-c3ccccc3)CC2)c(Cl)cc1CNC[C@H](O)c1ccc(O)c2[nH]c(=O)ccc12 [BATEFENTEROL]	35% and 51%	15% and 13%	75% and 79%	3%	0%	36% and 42%	65% and 48%	96%	8% and 6%	17%

same assay, conditions: human, 48 h, 1 µM, compound concentration 1 uM

SMILES	Total Cell Count
O=C1NC(NC23CC4CC(CC(C4)C2)C3)=N/C1=C\c1ccc2ncsc2c1	246 and 158
COc1cc(NC(=O)CCN2CCC(OC(=O)Nc3ccccc3-c3ccccc3)CC2)c(Cl)cc1CNC[C@H](O)c1ccc(O)c2[nH]c(=O)ccc12 [BATEFENTEROL]	744 and 547

same assay, conditions: human, 48 h, 10 µM, compound concentration 10 uM

SMILES	Population Apoptotic (%)	Population Fragmented Nuclei (%)	Population Healthy Nuclei (%)	Population Hoechst High Intensity Objects (%)	Population Membrane Permeable-Phenotype (%)	Population Mitochondria Different-Phenotype (%)	Population Mitotic Cells (%)	Population Normal (%)	Population Pyknosed Nuclei (%)	Population Tubulin-Different-Phenotype (%)
O=C1NC(NC23CC4CC(CC(C4)C2)C3)=N/C1=C\c1ccc2ncsc2c1	35.64% and 60.49%	84.47% and 93.33%	3.18% and 1.42%	23.26% and 9.23%	0%	0%	64.36% and 39.51%	76.74% and 90.77%	12.35% and 5.25%	0%
CCOC(=O)c1c(/C(C#N)=C\N)c2ccc(Cl)c(Cl)c2n1C	9.24% and 19.3%	4.82% and 1.55%	85.93% and 80.75%	0% and 0.92%	5.88% and 2.31%	11.04% and 11.15%	90.76% and 80.7%	100% and 99.08%	9.25% and 17.7%	
CCn1c(-c2nonc2N)nc2c(C#CC(C)(C)O)ncc(OCC3CCCNC3)c21 (stereo not drawn)	73.58% and 71.96%	1.19% and 2.01%	56.75% and 26.17%	1.18% and 0%	2.8% and 0%	97.2% and 92.31%	26.42% and 28.04%	98.82% and 100%	42.06% and 71.81%	70.63% and 92.31%
COc1cc(NC(=O)CCN2CCC(OC(=O)Nc3ccccc3-c3ccccc3)CC2)c(Cl)cc1CNC[C@H](O)c1ccc(O)c2[nH]c(=O)ccc12 [BATEFENTEROL]	100% and 57%			7%	0%	66% and 76%		92%	16% and 11%	66% and 74%

same assay, conditions: human, 48 h, 10 µM, compound concentration 10 uM

SMILES	Total Cell Count
O=C1NC(NC23CC4CC(CC(C4)C2)C3)=N/C1=C\c1ccc2ncsc2c1	1066 and 1701
CCn1c(-c2nonc2N)nc2c(C#CC(C)(C)O)ncc(OCC3CCCNC3)c21 (stereo not drawn)	255 and 149
